Test [1] deals with HL-60. The experiment in a line: Antiproliferative activity against human HL60 cells after 24 to 48 hrs by MTT assay. The test is classed as functional, cell-based. (In general: Formazan colour is commonly taken as a measure of viable cells.)
Test [2] concerns COLO 205. As to the kind of experiment: Antiproliferative activity against human COLO205 cells after 24 to 48 hrs by MTT assay. The test is classed as functional, cell-based.
Test [3] concerns HCT-116. The experiment in a line: Antiproliferative activity against human HCT116 cells after 24 to 48 hrs by MTT assay. The test is classed as functional, cell-based.
For test [4], the system named is MCF7. The experiment in a line: Antiproliferative activity against human MCF7 cells after 24 to 48 hrs by MTT assay. The test is classed as functional, cell-based.
The test system of test [5] is A549. The experiment in a line: Antiproliferative activity against human A549 cells after 24 to 48 hrs by MTT assay. In kind it is functional, cell-based.
The nature of test [6]: Antiproliferative activity against human FR2 cells after 24 to 48 hrs by MTT assay. The test is classed as cell-based.
The subject of test [7] is HL-60. The experiment in a line: Downregulation of p110gamma protein expression levels in human HL60 cells at 1 uM after 2 hrs by Western blot analysis relative to control. The test is classed as functional. The essentials: (§1)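 HL-60 cells were exposed to test agent at 1 µM for short time intervals, including 2 h. Expression of the p110α, p110β, p110δ and p110γ isoforms was then assessed by western blotting. p110γ blots were also quantified by densitometry at each time point.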
(In western blotting, separated proteins are transferred to a membrane and probed.)

For test [8], the system named is HL-60. As to the kind of experiment: Downregulation of p110alpha protein expression levels in human HL60 cells at 1 uM after 2 hrs by Western blot analysis. In kind it is functional, cell-based. The essentials: as §1
Test [9] relates to HL-60. As to the kind of experiment: Downregulation of p110beta protein expression levels in human HL60 cells at 1 uM after 2 hrs by Western blot analysis. The test is classed as functional, cell-based. The essentials: as §1
The test system of test [10] is HL-60. As to the kind of experiment: Downregulation of p110delta protein expression levels in human HL60 cells at 1 uM after 2 hrs by Western blot analysis. The test is classed as functional, cell-based. The essentials: as §1
The species named for test [11] is Homo sapiens. As to the kind of experiment: Selectivity index, ratio of IC50 for PI3K-delta (unknown origin) to IC50 for PI3K-gamma (unknown origin).
Test [12] concerns the target Phosphatidylinositol 4,5-bisphosphate 3-kinase catalytic subunit alpha isoform (Homo sapiens, UniProt P42336). The experiment in a line: Inhibition of PI3K-alpha (unknown origin) by cell free biochemical assay.
For test [13], the target named is Phosphatidylinositol 4,5-bisphosphate 3-kinase catalytic subunit beta isoform (Homo sapiens, UniProt P42338). The experiment in a line: Inhibition of PI3K-beta (unknown origin) by cell free biochemical assay.
For test [14], the target named is Phosphatidylinositol 4,5-bisphosphate 3-kinase catalytic subunit gamma isoform (Homo sapiens, UniProt P48736). The experiment in a line: Inhibition of PI3K-gamma (unknown origin) by cell free biochemical assay.
For test [15], the target named is T1, Phosphatidylinositol 4,5-bisphosphate 3-kinase catalytic subunit delta isoform (Homo sapiens, UniProt O00329).
T1 sequence (O00329 whole entry): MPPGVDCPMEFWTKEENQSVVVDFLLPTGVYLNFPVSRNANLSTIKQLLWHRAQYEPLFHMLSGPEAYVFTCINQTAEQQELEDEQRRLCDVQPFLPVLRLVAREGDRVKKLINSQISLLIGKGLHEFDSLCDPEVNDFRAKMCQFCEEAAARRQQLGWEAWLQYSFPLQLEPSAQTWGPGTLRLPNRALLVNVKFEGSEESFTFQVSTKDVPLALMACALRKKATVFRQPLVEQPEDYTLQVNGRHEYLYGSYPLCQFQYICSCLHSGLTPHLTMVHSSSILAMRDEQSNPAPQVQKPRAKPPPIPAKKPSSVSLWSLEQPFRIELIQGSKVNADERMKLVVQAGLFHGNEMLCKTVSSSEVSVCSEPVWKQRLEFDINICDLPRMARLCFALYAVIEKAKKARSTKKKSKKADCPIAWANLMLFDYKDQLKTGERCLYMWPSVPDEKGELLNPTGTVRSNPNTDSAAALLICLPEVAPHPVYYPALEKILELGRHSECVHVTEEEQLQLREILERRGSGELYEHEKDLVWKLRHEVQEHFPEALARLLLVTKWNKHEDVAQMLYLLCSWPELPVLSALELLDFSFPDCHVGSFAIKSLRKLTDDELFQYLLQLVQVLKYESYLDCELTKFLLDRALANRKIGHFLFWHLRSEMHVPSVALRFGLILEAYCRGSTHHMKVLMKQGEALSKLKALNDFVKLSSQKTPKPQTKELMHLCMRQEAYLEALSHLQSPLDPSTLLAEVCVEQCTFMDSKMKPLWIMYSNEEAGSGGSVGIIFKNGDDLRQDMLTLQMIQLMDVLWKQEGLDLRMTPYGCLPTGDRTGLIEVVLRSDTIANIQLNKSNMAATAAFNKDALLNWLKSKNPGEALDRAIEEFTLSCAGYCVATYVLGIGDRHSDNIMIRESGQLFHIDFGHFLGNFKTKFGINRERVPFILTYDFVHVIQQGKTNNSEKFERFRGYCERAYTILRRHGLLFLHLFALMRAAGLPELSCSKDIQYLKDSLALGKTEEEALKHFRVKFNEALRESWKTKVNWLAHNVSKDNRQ
As to the kind of experiment: Inhibition of PI3K-delta (unknown origin) by cell free biochemical assay.

Calls of active or inactive are those of the source. The rule behind the calls is not given here. Where only a bound is given, the exact number is not on record here.

Sequence of Phosphatidylinositol 4,5-bisphosphate 3-kinase catalytic subunit alpha isoform (P42336 whole entry, canonical isoform): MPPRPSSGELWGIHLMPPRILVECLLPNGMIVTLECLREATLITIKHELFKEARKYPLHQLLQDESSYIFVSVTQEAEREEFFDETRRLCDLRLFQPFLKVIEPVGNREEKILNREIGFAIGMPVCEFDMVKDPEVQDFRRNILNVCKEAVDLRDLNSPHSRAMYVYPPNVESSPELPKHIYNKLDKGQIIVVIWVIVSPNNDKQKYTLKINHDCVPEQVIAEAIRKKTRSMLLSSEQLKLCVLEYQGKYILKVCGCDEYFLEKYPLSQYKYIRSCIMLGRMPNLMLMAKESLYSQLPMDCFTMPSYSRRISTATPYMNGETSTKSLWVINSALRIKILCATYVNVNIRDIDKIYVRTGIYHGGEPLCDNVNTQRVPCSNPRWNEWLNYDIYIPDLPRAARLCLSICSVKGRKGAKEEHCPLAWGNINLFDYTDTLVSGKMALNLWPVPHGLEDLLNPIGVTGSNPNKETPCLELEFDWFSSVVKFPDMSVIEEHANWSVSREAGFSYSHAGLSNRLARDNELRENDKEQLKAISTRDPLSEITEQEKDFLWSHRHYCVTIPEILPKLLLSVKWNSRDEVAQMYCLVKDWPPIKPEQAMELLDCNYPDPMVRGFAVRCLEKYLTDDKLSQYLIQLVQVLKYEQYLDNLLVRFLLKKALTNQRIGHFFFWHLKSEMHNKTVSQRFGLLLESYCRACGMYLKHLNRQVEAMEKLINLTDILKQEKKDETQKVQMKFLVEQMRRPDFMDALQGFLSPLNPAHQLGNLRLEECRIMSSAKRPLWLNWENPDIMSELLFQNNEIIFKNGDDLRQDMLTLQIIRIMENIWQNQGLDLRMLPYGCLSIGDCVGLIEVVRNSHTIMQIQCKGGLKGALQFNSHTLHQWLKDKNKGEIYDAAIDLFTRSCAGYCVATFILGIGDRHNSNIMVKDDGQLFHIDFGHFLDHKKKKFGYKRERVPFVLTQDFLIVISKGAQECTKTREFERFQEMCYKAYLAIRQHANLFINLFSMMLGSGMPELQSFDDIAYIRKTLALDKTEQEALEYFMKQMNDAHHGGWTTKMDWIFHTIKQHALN
Sequence of Phosphatidylinositol 4,5-bisphosphate 3-kinase catalytic subunit gamma isoform (P48736 whole entry, canonical isoform): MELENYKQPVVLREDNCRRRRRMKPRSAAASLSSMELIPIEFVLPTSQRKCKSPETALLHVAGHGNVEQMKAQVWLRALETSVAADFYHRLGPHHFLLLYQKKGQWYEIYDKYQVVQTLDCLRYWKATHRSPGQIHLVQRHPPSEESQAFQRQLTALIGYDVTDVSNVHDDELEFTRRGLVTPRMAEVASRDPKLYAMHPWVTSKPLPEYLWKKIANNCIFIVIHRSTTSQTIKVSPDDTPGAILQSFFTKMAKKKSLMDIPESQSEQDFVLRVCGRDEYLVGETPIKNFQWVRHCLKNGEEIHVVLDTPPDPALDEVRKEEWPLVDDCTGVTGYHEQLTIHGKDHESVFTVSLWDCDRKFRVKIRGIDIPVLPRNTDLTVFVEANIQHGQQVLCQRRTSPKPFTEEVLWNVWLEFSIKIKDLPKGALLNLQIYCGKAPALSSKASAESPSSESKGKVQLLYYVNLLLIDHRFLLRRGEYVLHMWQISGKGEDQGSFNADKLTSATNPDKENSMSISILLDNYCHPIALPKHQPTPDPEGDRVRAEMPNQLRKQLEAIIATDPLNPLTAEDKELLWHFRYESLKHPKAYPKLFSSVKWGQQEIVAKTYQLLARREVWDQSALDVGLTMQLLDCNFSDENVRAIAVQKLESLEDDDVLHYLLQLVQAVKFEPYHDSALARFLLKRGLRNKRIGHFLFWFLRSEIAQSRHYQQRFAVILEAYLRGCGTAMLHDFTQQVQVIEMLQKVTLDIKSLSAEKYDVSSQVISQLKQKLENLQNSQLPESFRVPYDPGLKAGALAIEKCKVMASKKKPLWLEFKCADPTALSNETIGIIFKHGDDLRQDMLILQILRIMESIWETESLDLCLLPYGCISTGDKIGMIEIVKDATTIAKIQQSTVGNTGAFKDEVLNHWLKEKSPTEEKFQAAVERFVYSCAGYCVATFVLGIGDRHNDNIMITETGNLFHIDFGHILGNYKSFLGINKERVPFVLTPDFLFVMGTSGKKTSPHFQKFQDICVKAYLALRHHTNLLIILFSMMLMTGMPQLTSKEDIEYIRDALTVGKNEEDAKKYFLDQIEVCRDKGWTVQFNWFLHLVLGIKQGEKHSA
Sequence of Phosphatidylinositol 4,5-bisphosphate 3-kinase catalytic subunit beta isoform (P42338 whole entry, canonical isoform): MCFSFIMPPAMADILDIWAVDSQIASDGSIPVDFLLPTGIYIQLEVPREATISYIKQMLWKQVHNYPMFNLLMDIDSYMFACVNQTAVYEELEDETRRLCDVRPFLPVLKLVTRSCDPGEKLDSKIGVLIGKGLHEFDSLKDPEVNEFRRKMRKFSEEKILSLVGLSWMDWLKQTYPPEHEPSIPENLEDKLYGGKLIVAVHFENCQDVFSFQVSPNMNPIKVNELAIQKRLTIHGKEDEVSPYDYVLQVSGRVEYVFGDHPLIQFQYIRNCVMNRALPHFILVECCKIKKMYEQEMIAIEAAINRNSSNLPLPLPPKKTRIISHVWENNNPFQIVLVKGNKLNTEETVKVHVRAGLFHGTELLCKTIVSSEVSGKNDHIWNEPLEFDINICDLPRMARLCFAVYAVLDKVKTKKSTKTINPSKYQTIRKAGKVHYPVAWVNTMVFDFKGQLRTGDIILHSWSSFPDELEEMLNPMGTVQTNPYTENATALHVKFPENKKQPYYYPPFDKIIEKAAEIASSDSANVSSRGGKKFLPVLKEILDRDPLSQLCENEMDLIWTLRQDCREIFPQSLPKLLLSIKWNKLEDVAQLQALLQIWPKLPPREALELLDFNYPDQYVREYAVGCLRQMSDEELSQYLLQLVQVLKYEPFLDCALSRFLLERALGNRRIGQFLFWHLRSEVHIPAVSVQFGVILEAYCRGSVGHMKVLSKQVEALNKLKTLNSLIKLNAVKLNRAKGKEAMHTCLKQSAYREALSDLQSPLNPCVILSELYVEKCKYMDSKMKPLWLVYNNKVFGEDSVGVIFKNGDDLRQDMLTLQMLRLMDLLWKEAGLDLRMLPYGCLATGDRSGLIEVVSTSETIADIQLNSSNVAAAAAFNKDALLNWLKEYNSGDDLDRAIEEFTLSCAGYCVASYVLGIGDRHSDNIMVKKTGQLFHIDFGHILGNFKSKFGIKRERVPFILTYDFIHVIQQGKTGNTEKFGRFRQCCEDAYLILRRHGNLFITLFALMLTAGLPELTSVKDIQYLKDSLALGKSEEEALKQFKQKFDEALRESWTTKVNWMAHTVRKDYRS

In general, IC50 refers to the concentration that gives 50% inhibition. A higher IC50 goes with weaker potency. With `Cc1ccccc1-n1c(Cn2cc(-c3ccccc3)nn2)nc2cccc(C)c2c1=O`, the IC50 was 1 µM in test [1]; more than 10 µM in test [2]; more than 10 µM in [3]; more than 10 µM in test [4]; more than 10 µM in test [5]; more than 10 µM in [6]. Besides, the IC50 was 250 µM in [12], 430 µM in test [13], 1 µM in test [14] and 5 µM in test [15]. For the same molecule, in test [7], the Activity is more than 50%. The result in test [8], in test [9] and in test [10] was inactive. For the same molecule, the Ratio IC50 in [11] came to 5.

As for `COc1ccc(-c2cn(Cc3nc4cccc(C)c4c(=O)n3-c3ccccc3C)nn2)c(C)c1`, the IC50 in test [1] is 1 µM; in test [2], more than 10 µM; in test [3] it was more than 10 µM; in test [4], more than 10 µM; in [5], more than 10 µM; in [6] it was more than 10 µM. The IC50 came out at 290 µM in test [12], 355 µM in test [13], 3 µM in test [14] and 10 µM in test [15]. Also, in test [7], the Activity was more than 50%. Also, the result in test [8], in test [9] and in [10] was inactive. Besides, the Ratio IC50 in test [11] worked out at 3.
